# rCAG binder: r(CAG) repeat RNA binding; TO-PRO-1 dye displacement fluorescence; inhibition, % at 3 µM; 370,000 tested, 1.3% active; AID 651821;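 active = inhibition above the plate cutoff, the mean of all test compounds on that plate plus 3 SD, cut at about 35% in these data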;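 note: 0% = DMSO alone and 100% = 100 µM mitoxantrone as full dye displacement; higher means more dye released from RNA so lower well fluorescence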
# NadD inh: blocks S. aureus nicotinate mononucleotide adenylyltransferase; purified NadD enzyme, colorimetric absorbance read-out; inhibition, % at 20 µM; 360,000 tested, 0.78% active; in the data active = inhibition above about 26%
# STEP block: STEP (human) phosphatase inhibition | AID 588621 | P54829 | recombinant STEP, OMFP fluorogenic substrate, fluorescence | 360,000 tested, 0.25% active | inhibition, % at 20 µM;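 active = inhibition at 20 µM, scaled per plate between control wells, above about 37%, limit read from the data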;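 note: 0% = DMSO with enzyme and substrate and 100% = substrate only without enzyme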
# Target sequence (P54829 whole entry, looked up): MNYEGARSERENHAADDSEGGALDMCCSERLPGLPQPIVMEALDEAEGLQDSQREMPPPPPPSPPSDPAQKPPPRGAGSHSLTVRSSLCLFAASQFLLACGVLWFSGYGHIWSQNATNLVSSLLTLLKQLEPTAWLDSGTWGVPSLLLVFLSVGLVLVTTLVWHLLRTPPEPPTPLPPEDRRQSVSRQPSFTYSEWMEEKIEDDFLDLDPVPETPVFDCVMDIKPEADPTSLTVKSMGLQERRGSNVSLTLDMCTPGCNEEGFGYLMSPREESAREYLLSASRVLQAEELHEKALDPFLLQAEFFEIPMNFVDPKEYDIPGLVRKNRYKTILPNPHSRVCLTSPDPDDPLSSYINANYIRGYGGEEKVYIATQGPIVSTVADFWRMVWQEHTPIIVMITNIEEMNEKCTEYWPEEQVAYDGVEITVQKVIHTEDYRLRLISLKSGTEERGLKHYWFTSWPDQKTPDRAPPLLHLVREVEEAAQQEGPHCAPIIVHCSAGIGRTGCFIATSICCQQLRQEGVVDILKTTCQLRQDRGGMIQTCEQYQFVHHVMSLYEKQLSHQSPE
#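 System: isolated STEP enzyme; schedule: 20 min enzyme reaction at room temperature, protected from light; medium: Bis-Tris buffer pH 6.0, 2.5 mM DTT, 0.005% Tween 20; signal: fluorescence, 480/540 nm; dosing: single compound dose of 20 µM, 1% DMSO final; also added: OMFP substrate, 25 µM final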
# Scp-1 inhibitor: blocks human Scp-1 phosphatase activity; Q9GZU7; Recombinant Scp1, phosphopeptide, malachite green phosphate absorbance; inhibition, % at 20 µM; 340,000 tested, 0.88% active; AID 493091;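 active = inhibition above about 50% at 20 µM, limit read from the data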;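 note: plate controls were DMSO wells with enzyme for no effect and wells lacking enzyme for full effect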
#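 Test system: SCP-1 phosphatase catalytic domain, residues 76-261 | Compound dosing: One concentration, 20 µM, with 1.0% DMSO | Schedule: 45 min room-temperature reaction, 5 min colour, 30 min stabiliser | Detection: Absorbance at 630 nm | Read-out basis: % inhibition of SCP-1 phosphate liberation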
# LMPTP inh: blocks human LMPTP phosphatase. inhibition, % at 20 µM. P24666. 360,000 tested, 0.22% active. recombinant LMPTP-A, OMFP fluorogenic substrate, fluorescence intensity;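 active = compounds that cut the enzyme signal by at least half of the control window in the single-dose screen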;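 note: plate controls were DMSO wells with enzyme plus substrate for no effect and substrate without enzyme for full effect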
# Target sequence (P24666 whole entry, looked up): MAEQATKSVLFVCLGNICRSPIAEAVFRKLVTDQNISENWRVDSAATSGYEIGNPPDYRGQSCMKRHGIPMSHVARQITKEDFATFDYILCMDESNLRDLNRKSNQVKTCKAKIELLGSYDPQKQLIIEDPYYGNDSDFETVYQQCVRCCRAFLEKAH
#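 material = LMPTP-A | quantity = 0.625 nM enzyme | reagent = OMFP substrate, 400 µM final | buffer or medium = Bis-Tris pH 6.0, DTT, detergent | detection = endpoint fluorescence intensity from OMFP dephosphorylation | dosing = single 20 µM dose | read-out basis = % inhibition relative to no-enzyme and uninhibited control wells | control set = no-enzyme and uninhibited controls | timing = 50 min at room temperature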
# rCAG binder conf: r(CAG) RNA repeat binding, confirmation | shares compounds with rCAG binder | TO-PRO-1 dye displacement fluorescence | inhibition, % at 3 µM | 4,300 tested, 70% active | AID 652065;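 active = inhibition above a per-plate cutoff, the mean inhibition of sample wells plus 3 SD, cut at about 35% in these data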;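 note: loss of TO-PRO-1 fluorescence as compound displaces dye from 1x1 AA loop RNA; 0% = DMSO only wells and 100% = 100 µM mitoxantrone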
# dCAG dye counter: disrupts DNA CAG TO-PRO-1 complex, flagging rCAG hits; shares compounds with rCAG binder; d(CAG) DNA oligo TO-PRO-1 dye displacement, fluorescence; inhibition, % at 3 µM; 4,300 tested, 94% active;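 active = inhibition above its plate's cutoff, the mean test-well inhibition plus 3 SD, cut at about 4.8% in these data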;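 note: 0% = DNA dye mix with DMSO and 100% = 100 µM mitoxantrone; hits displace the dye from DNA and so lower well fluorescence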
# * = called active by the depositor; nt = not tested or not shown. Compounds with a hit are over-represented: about 2.6% of the library has one in this group of screens.
SMILES,rCAG binder,NadD inh,STEP block,Scp-1 inhibitor,LMPTP inh,rCAG binder conf,dCAG dye counter
COc1ccc([C@@H]2CC=C(C(=O)O)[C@H](c3ccc(Br)cc3)N2S(=O)(=O)c2ccccc2C)cc1,76.8*,4.3,-3.8,-16.7,0.1,75.5*,39.9*
CCCCNC(=O)C1(C(=O)c2ccc(OC)cc2)CC(C(=O)OCC)=NO1 (centres undefined),0.8,nt,nt,nt,nt,nt,nt
O=C(O)c1cccc(NC(=O)c2cn(-c3ccccc3)nc2-c2cccc(Br)c2)c1,86.5*,8.0,-1.4,-20.4,1.9,81.7*,50.0*
Cc1cc(N2CCN(C(C(=O)NC3CCCC3)C(C)C)CC2)c2ccccc2n1 (centres undefined),0.0,nt,nt,nt,13.8,nt,nt
COC(=O)c1scc(C)c1NC(=O)c1ccc(Cl)cc1,nt,-2.5,-1.4,-9.1,-1.1,nt,nt
Cc1cc(NC(=O)c2ccc(NS(=O)(=O)c3ccccc3F)cc2)no1,7.4,nt,nt,nt,nt,nt,nt
CCOc1ccccc1C(=O)N1CCC(Oc2cccnc2)CC1,3.3,nt,nt,nt,nt,nt,nt
Cc1ccc2c(c1)c1c3n2CC(=C2C(=O)OC(C)(C)OC2=O)NC3CCC1 (centres undefined),46.7*,29.9,1.4,-10.2,2.8,34.2,18.4*
CCN(CC)S(=O)(=O)c1ccc(S(=O)(=O)Nc2ccc3c(c2)oc2ccccc23)cc1,56.5*,11.5,-2.3,-12.6,5.1,51.3*,18.1*
CCc1ccc(-c2n[nH]nc2C2=CC(=O)C[C@H](c3ccc(F)cc3)C2)cc1,36.8*,12.6,0.9,nt,3.8,42.1*,10.7*
O=C(O)c1cccc(NC(CNS(=O)(=O)c2ccc(Cl)cc2)c2ccccc2)c1 (centres undefined),43.0*,10.7,-4.3,-2.9,1.0,36.5*,11.3*
O=C(CCCN1C(=O)C(=Cc2ccc3c(c2)OCO3)SC1=S)Nc1ccc(C(=O)O)c(O)c1,76.6*,24.6,-1.3,nt,51.6*,78.0*,45.1*
COC(=O)[C@]12C[C@H](CC(=O)NCCC(C)C)C(=O)N(Cc3ccco3)C1=C[C@H](C(C)C)O[C@@H]2C1CC1,-1.5,nt,nt,nt,nt,nt,nt
CCC(=O)NC(Cc1ccccc1)c1nc2ccccc2[nH]1 (centres undefined),1.0,6.4,1.6,-5.1,0.8,nt,nt
O=C(CN1C(=O)C(c2ccc(F)cc2)=NC12CCCC2)Nc1ccc(F)cc1,3.3,0.9,-2.7,-1.2,-0.8,nt,nt
Cc1c(C(=O)NNC(=S)Nc2cccc(Cl)c2)nnn1-c1ccccc1,45.4*,2.9,0.7,-11.7,-1.9,44.1*,13.9*
CCCc1nn2c(=O)c(C(c3cccc(Cl)c3)c3c(O)nc4sc(CCC)nn4c3=O)c(O)nc2s1,38.6*,11.2,2.4,2.7,0.1,50.7*,15.6*
COc1ccc(/C=N\NC(=O)c2cc(O)c(O)c(O)c2)cc1COc1ccc(C(=O)OCC(C)C)cc1,49.8*,60.1*,5.9,50.6*,12.2,56.1*,35.2*
O=C(O)CCC(=O)Nc1ccc(-c2csc(Nc3cccc4ccccc34)n2)cc1,49.4*,3.9,2.1,0.7,2.3,49.0*,18.0*
CC(C)(C)c1ccc(OCC(=O)NNC(=S)NC(=O)c2ccccc2[N+](=O)[O-])c(Br)c1,77.9*,23.1,2.5,-10.1,1.3,85.2*,54.9*
COC(=O)[C@]12C[C@H](CC(=O)N3CCN(C(=O)C4CC4)CC3)C(=O)N(Cc3ccc(Cl)cc3Cl)C1=C[C@H](COCc1ccccc1)O[C@@H]2C,9.6,nt,nt,nt,nt,nt,nt
O=C(O)C(c1ccccc1)N1C(=O)/C(=C/c2cccs2)SC1=S (centres undefined),6.9,-0.7,11.7,-9.0,-1.0,nt,nt
O=S1(=O)c2ccc(Br)cc2OC[C@H](Cc2ccccc2)N1Cc1cn(CCC2OCCCO2)nn1,-1.2,nt,nt,nt,nt,nt,nt
O=C(O)c1cccc(NS(=O)(=O)c2ccc(Oc3ccc(S(=O)(=O)Nc4cccc(C(=O)O)c4)cc3)cc2)c1,47.4*,-9.0,1.1,-18.4,-1.2,23.0,3.3
Cc1ccc(S(=O)(=O)N(CC(=O)Nc2ccccc2C(=O)O)c2ccccc2C)cc1,57.6*,-0.9,2.3,-2.5,-0.8,49.7*,15.1*
SMILES,rCAG binder,NadD inh,STEP block,Scp-1 inhibitor,LMPTP inh,rCAG binder conf,dCAG dye counter
CC1(C(=O)NS(=O)(=O)c2ccc(Cl)cc2)CCN1C(=O)Cc1ccc(-c2ccccc2)cc1 (centres undefined),66.1*,2.8,-1.2,nt,-1.7,63.6*,23.2*
Cc1c(C(=O)OCC(=O)N(CC(C)C)c2c(N)n(Cc3ccccc3)c(=O)[nH]c2=O)oc2ccccc12,9.0,10.5,4.7,-2.0,-2.6,nt,nt
COC(=O)[C@]12CCCCC=C1N(Cc1ccc(OC)cc1)C(=O)[C@@H]2CC(=O)NCC1CCCCC1,3.9,nt,nt,nt,nt,nt,nt
CCOc1ccc(/C=C2/SC(=O)NC2=S)cc1,10.9,0.6,0.3,-13.1,-0.3,nt,nt
CCOc1cc(C(=O)Nc2ccc(S(=O)(=O)Nc3nnc(CC)s3)cc2)cc(OCC)c1OCC,63.2*,12.4,-1.5,-10.6,0.2,66.7*,27.9*
O=C(CC(CC(=O)c1ccc(Cl)cc1)c1ccccc1C(=O)O)c1ccc(Cl)cc1,42.3*,1.6,1.3,0.4,-0.3,53.8*,12.6*
COC(=O)c1ccc(OCC(O)CN2C(=O)NC(C)(C)C2=O)cc1 (centres undefined),0.9,3.9,-3.2,-1.9,0.4,nt,nt
COC(=O)[C@]12CCCCC=C1N(Cc1ccc(OC)cc1)C(=O)[C@@H]2CC(=O)NCc1cccs1,2.2,nt,nt,nt,nt,nt,nt
Cc1c(COc2ccc3ccccc3c2)nnn1CC(=O)NS(=O)(=O)c1ccccc1C(F)(F)F,70.2*,1.1,2.0,nt,-0.8,63.9*,26.2*
O=C(O)Cn1cc(/C=C2/SC(=O)N(CC(=O)N3CCCCCC3)C2=O)c2ccccc21,40.3*,nt,nt,1.6,nt,36.9*,10.4*
Cc1ccc(-c2nc3c(Cl)cc(Cl)cc3c(=O)n2O)cc1,57.8*,10.6,1.5,-17.5,-0.2,14.4,3.0
COC(=O)N1C[C@H](O)[C@H](O)C[C@@H]1c1ccccc1Br,2.7,nt,nt,nt,nt,nt,nt
O=C(O)C/C(=C\c1ccc2c(c1)OCO2)c1nc2ccccc2s1,15.6,-1.4,-2.5,-7.2,-1.7,nt,nt
C[C@@H]1ON(C)[C@H]2C[C@H]3c4[nH]c5c(-c6ccc7c(c6)OCO7)cccc5c4CCN3C(=O)[C@@H]12,5.7,nt,nt,nt,nt,nt,nt
COc1ccc(C2c3c(-c4ccccc4)n[nH]c3C(=O)N2c2ccc(C(=O)O)cc2)cc1 (centres undefined),24.4,-2.3,-1.1,42.1,0.2,nt,nt
O=C(NCCc1c[nH]c2ccccc12)OCc1cn(Cc2ccc(C(F)(F)F)cc2)nn1,0.6,nt,nt,nt,nt,nt,nt
COC(=O)C/C=C/[C@H](C)[C@@H](NC(=O)C(F)(F)F)c1ccccc1Br,1.7,nt,nt,nt,nt,nt,nt
O=C(NCCN1CCC(Cc2ccccc2)CC1)C1CCCN(S(=O)(=O)c2ccc(Br)s2)C1 (centres undefined),3.5,nt,nt,nt,nt,nt,nt
Cc1cc(/C=C2\SC(=S)NC2=O)c(C)n1-c1ccccc1,48.2*,25.8,-0.4,3.8,3.9,35.8*,16.4*
O=c1cc(C(F)(F)F)nc(SCc2cccc3ccccc23)[nH]1,68.7*,-2.8,-1.0,-13.3,1.8,40.2*,10.3*
